Test results reported in ChEMBL document CHEMBL3045766, “Potent nematicidal activity of phthalaldehyde, salicylaldehyde, and cinnamic aldehyde against Meloidogyne incognita” (J Agric Food Chem, 2013).
≈ marks a conversion by molar mass, not a printed value. Calls of active or inactive are those of the source. No cut-off for these calls is given here.

Assays:
[1] = biological target: T1, Collagen (Meloidogyne javanica) (UniProt O01945); assay: Covalent binding to Meloidogyne javanica (root-knot nematode) collagen 3 assessed as compound-protein adduct formation at 5 mM by HPLC-ESI-MS analysis
T1 sequence (whole entry): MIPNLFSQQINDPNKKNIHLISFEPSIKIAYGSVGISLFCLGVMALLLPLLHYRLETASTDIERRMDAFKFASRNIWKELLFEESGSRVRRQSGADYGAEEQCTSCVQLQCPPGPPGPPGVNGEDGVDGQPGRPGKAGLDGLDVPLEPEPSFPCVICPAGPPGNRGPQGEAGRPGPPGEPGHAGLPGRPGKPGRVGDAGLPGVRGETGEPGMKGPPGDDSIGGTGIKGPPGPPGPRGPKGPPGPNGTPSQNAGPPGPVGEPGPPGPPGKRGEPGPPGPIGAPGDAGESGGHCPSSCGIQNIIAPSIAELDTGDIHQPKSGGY
Method in brief: (§1)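 Aldehyde (final 1, 5 or 15 mM) incubated with probe peptide (0.5 mM) in 100 mM Tris-HCl pH 7.4, 25 °C, dark, 24 h, duplicate; stopped with TFA (0.1% final). Diluted in 0.1% TFA, analysed by HPLC-ESI-MS (C18, TFA water/acetonitrile gradient). Adducts quantified label-free as relative XIC peak area of each derivative versus sum of all derivatives; peptide-only control.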

[2] = biological target: T1, Collagen (Meloidogyne javanica); assay: Covalent binding to Meloidogyne javanica (root-knot nematode) collagen 3 assessed as compound-protein adduct formation at 1 mM by HPLC-ESI-MS analysis; method in brief: as §1
[3] = tested on: Meloidogyne incognita; assay: Nematicidal activity against second-stage juveniles of Meloidogyne incognita (root-knot nematode) after 1 day by inverted microscopic analysis; format: functional, organism-based; details: 24 h
Method in brief: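 Stocks in methanol, diluted with water/Tween; double-strength solutions mixed 1:1 with 25 J2 per well (methanol ≤1% final), covered, dark, 28 °C, 1 day. Controls: water and water/Tween 0.2%. Paralysis corrected for water-control mortality; five replicates, experiment run twice; EC50 from log-logistic nonlinear regression.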

[4] = tested on: Meloidogyne incognita; assay: Nematicidal activity against second-stage juveniles of Meloidogyne incognita (root-knot nematode) after 1 hr by inverted microscopic analysis; format: functional
Method in brief: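 J2 motility assay: methanol stocks diluted in water/Tween, mixed 1:1 with 25 J2 per well (methanol ≤1% final), kept covered in dark at 28 °C; paralysis scored at 1 h over a concentration range to give EC100. Water and water/Tween 0.2% controls; five replicates, repeated twice.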

[5] = biological target: T1, Collagen (Meloidogyne javanica); assay: Covalent binding to Meloidogyne javanica (root-knot nematode) collagen 3 assessed as compound-protein adduct formation at 15 mM by HPLC-ESI-MS analysis; method in brief: as §1
[6] = tested on: Meloidogyne incognita; assay: Nematicidal activity against second-stage juveniles of Meloidogyne incognita (root-knot nematode) assessed as microscopic fracture on cuticle at […] by scanning electron microscopic analysis; format: functional, organism-based
Method in brief: (§2)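 J2 juveniles were exposed to the aldehyde, with untreated J2 as negative controls. They were postfixed in 1% osmium tetroxide in 0.1 M cacodylate buffer for 1 h, washed in distilled water, and frozen in slush nitrogen. They were then freeze-dried under vacuum overnight (−70 °C rising to room temperature), sputter-coated with 10 nm gold and imaged by secondary-electron SEM at 15 kV.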

[7] = tested on: Meloidogyne incognita; assay: Nematicidal activity against second-stage juveniles of Meloidogyne incognita (root-knot nematode) assessed as smooth/stretched cuticle at […] by scanning electron microscopic analysis; format: functional, organism-based; method in brief: as §2
[8] = tested on: Meloidogyne incognita; assay: Nematicidal activity against second-stage juveniles of Meloidogyne incognita (root-knot nematode) assessed as macroscopic fracture on cuticle at […] by scanning electron microscopic analysis; format: functional, organism-based; method in brief: as §2

In the case of `COc1ccc(C=O)cc1OC` [3,4-DIMETHOXYBENZALDEHYDE], the Activity [1] is reported as 70%, the Activity [2] is reported as 65% and the EC50 [3] is reported as > 1000 µg/mL. The EC100 [4] was >1000 mg/L.

With `Oc1ccccc1O` [CATECHOL] the EC50 [3] was > 500 µg/mL and the EC100 [4] was >500 mg/L.

`CC(C)=CCC/C(C)=C/C=O` [CITRAL] was tested, and the EC50 [3] was 72 µg/mL (≈ 473 µM) and the EC100 [4] was >250 mg/L.

`O=Cc1ccccc1[N+](=O)[O-]` [2-NITROBENZALDEHYDE] was tested, and the EC50 [3] was 120 µg/mL (≈ 794 µM) and the EC100 [4] was >200 mg/L.

With `O=Cc1ccc(O)c(O)c1` [PROTOCATECHUALDEHYDE] the Activity [1] was 89%, the Activity [5] was 73% and the Activity [2] was 72%. For the same molecule, the EC50 [3] was > 1000 µg/mL and the EC100 [4] was >1000 mg/L.

With `COC(=O)c1ccccc1O` [METHYL SALICYLATE] the EC50 [3] was > 1000 µg/mL and the EC100 [4] was >1000 mg/L.

`O=Cc1ccccc1O` [SALICYLADEHYDE] was tested, and the Activity [6] was “inactive”, the Activity [1] was 57% and the Activity [2] was 61%. The Activity [7] was “Active”, the Activity [8] was “Active” and the EC50 [3] was 11 µg/mL (≈ 90.1 µM). For the same molecule, the EC100 [4] was >25 mg/L.

With `CCOP(=O)(SC(C)CC)N1CCSC1=O` (configuration not stated) [FOSTHIAZATE] the EC100 [4] was 3 mg/L.

`O=Cc1ccco1` [FURFURAL] showed an EC50 [3] of 8 µg/mL (≈ 83.3 µM) and an EC100 [4] of 11 mg/L.

For `O=Cc1ccc2ccccc2c1` [2-NAPHTHALDEHYDE], the EC50 [3] was 13 µg/mL (≈ 83.2 µM) and the EC100 [4] was >75 mg/L.

`O=Cc1ccccc1` [BENZALDEHYDE] was tested, and the Activity [1] was 0%, the Activity [5] was 6% and the Activity [2] was 0%. For the same molecule, the EC50 [3] was > 250 µg/mL and the EC100 [4] was >100 mg/L.

`O=CCc1ccccc1` [PHENYLACETALDEHYDE] gave an EC50 [3] of 167 µg/mL (≈ 1390 µM) and an EC100 [4] of 1000 mg/L.

`CCCCC/C=C/C=C/C=O` was tested, and the Activity [6] was “inactive”, the Activity [7] was “Active” and the Activity [8] was “Active”. The EC50 [3] was 12 µg/mL (≈ 78.8 µM) and the EC100 [4] was >20 mg/L.

In the case of `COc1cc(C=O)ccc1O` [VANILLIN], the EC50 [3] is reported as > 1000 µg/mL and the EC100 [4] is reported as >1000 mg/L.

In the case of `COc1ccccc1C=O` [2-METHOXYBENZALDEHYDE], the Activity [1] is reported as 77%, the Activity [2] is reported as 74% and the EC50 [3] is reported as > 1000 µg/mL. For the same molecule, the EC100 [4] was >1000 mg/L.

With `Cn1c2cccc(=O)c-2nc2ccccc21` [PYOCYANIN] the EC50 [3] was 72 µg/mL (≈ 342 µM) and the EC100 [4] was >250 mg/L.

`O=C/C=C\c1ccccc1` [CINNAMIC ALDEHYDE] was tested, and the EC50 [3] was 12 µg/mL (≈ 90.8 µM) and the EC100 [4] was >250 mg/L.

`O=Cc1ccccc1O[C@@H]1O[C@H](CO)[C@@H](O)[C@H](O)[C@H]1O` [HELICIN] was tested, and the EC50 [3] was > 250 µg/mL and the EC100 [4] was >250 mg/L.

For `CCc1ccc(O)c(C=O)c1`, the EC50 [3] was 53 µg/mL (≈ 353 µM) and the EC100 [4] was >100 mg/L.

`O=Cc1cccc(O)c1` [3-HYDROXYBENZALDEHYDE] was tested, and the EC50 [3] was 31 µg/mL (≈ 254 µM) and the EC100 [4] was >250 mg/L.

Molecule `O=Cc1ccc(O)cc1` [4-HYDROXYBENZALDEHYDE] has an EC50 [3] of 75 µg/mL (≈ 614 µM) and an EC100 [4] of 500 mg/L.

In the case of `c1ccc([C@H]2CN3CCSC3=N2)cc1` [LEVAMISOLE], the EC50 [3] is reported as 4 µg/mL (≈ 19.6 µM) and the EC100 [4] is reported as >20 mg/L.

With `O=Cc1ccccc1C=O` [ORTHO-PHTHALALDEHYDE] the EC50 [3] was 11 µg/mL (≈ 82 µM) and the EC100 [4] was >50 mg/L.

In the case of `O=C(O)/C=C/c1ccccc1` [CINNAMIC ACID], the EC50 [3] is reported as > 250 µg/mL and the EC100 [4] is reported as >250 mg/L.

In the case of `O=Cc1cccc(C(=O)O)c1` [3-FORMYLBENZOIC ACID], the EC50 [3] is reported as > 1000 µg/mL and the EC100 [4] is reported as >1000 mg/L.

`CC(=O)c1ccc2c(c1)OCO2` [3,4-METHYLENDIOXY ACETOPHENONE] was tested, and the EC50 [3] was > 500 µg/mL and the EC100 [4] was >500 mg/L.

`O=Cc1ccc2c(c1)OCO2` [PIPERONAL] showed an Activity [1] of 30%, an Activity [2] of 5% and an EC50 [3] of 44 µg/mL (≈ 293 µM). For the same molecule, the EC100 [4] was >100 mg/L.

In the case of `C[C@@H]1O[C@@H](O[C@H]2C[C@@H](O)[C@]3(CO)[C@H]4[C@H](O)C[C@]5(C)[C@@H](C6=CC(=O)OC6)CC[C@]5(O)[C@@H]4CC[C@]3(O)C2)[C@H](O)[C@H](O)[C@H]1O` [OUABAIN], the EC50 [3] is reported as > 1000 µg/mL and the EC100 [4] is reported as >1000 mg/L.

For `CCCCCCCCCCCCCCCc1ccc(C=O)c(O)c1`, the EC50 [3] was > 1000 µg/mL and the EC100 [4] was >1000 mg/L.

With `O=Cc1cccc(C=O)c1` [ISOPHTHALIC DICARBOXALDEHYDE] the Activity [1] was 0%, the Activity [5] was 0% and the Activity [2] was 1%. For the same molecule, the EC50 [3] was 15 µg/mL (≈ 112 µM) and the EC100 [4] was >100 mg/L.
